In ChEMBL document CHEMBL4261561, “Thiosemicarbazone-based selective proliferation inactivators inhibit gastric cancer cell growth, invasion, and migration” (Medchemcomm, 2017):

Legend:
SMMC-7721 = assay: Antiproliferative activity against human SMMC7721 cells after 72 hrs by MTT assay; type: functional, cell-based; details: SMMC-7721, 72 h
Summary of the method: (§1)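 Exponentially growing cells were seeded at about 3×10^3 per well and left 24 h, then given fresh medium with a range of compound concentrations for 72 h. MTT solution (5 mg/mL) was added for another 4 h. Medium was removed, formazan was dissolved in DMSO, and absorbance was read at 570 nm. IC50 was derived statistically.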

MCF7 = assay: Antiproliferative activity against human MCF7 cells after 72 hrs by MTT assay; type: functional, cell-based; details: MCF7, 72 h; summary of the method: as §1
MGC-803 = assay: Antiproliferative activity against human MGC803 cells after 72 hrs by MTT assay; type: functional, cell-based; details: MGC-803, 72 h; summary of the method: as §1
GES1 = assay: Cytotoxicity against human GES-1 cells after 72 hrs by MTT assay; type: cell-based; details: GES1, 72 h; summary of the method: as §1

| IC50 (SMMC-7721) | IC50 (MCF7) | IC50 (MGC-803) | Structure (SMILES) | IC50 (GES1) |
| --- | --- | --- | --- | --- |
| > 64 µM | > 64 µM | > 64 µM | C/C(=N\NC(=S)N1CCOCC1)c1ccccc1N |  |
| > 64 µM | > 64 µM | 32.6 µM | S=C(N/N=C/c1ccc2ccccc2c1)N1CCOCC1 |  |
| 42.8 µM | 18.9 µM | 9.68 µM | NC(=S)N/N=C/c1ncccc1N [TRIAPINE] | 5.4 µM |
| > 64 µM | 49.2 µM | 11.2 µM | C/C(=N\NC(=S)N1CCOCC1)c1ccccc1O |  |
| > 64 µM | > 64 µM | 58.4 µM | C/C(=N\NC(=S)N1CCN(C(=O)OC(C)(C)C)CC1)c1cc(Cl)ccc1O |  |
